# Active and inactive are the calls of the source. The rule behind the calls is not given here. Where a SMILES comes first, the peptide text is derived from it.
# Legend:
# Lipid bilayer [1] = assay: Inhibition of PEG-induced DOPC/DOPE/DOPG/CH (50/30/10/10 mol%) (10 CH) small unilamellar vesicles fusion assessed as content mixing at 1:100 compound: lipid concentration preincubated for 10 mins followed by PEG addition by spectrofluorometric analysis (reference value: 33 %)
# Summary of the method: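 Tb3+-loaded (8 mM TbCl3) and DPA-loaded (80 mM) SUVs, external probe removed by Sephadex G-75, mixed 1:1 at 200 μM total lipid in 10 mM TES, 100 mM NaCl, 1 mM EDTA, 1 mM CaCl2, pH 7.4, 37 °C; 2 μM peptide added 10 min before 6% (w/v) PEG; Tb/DPA fluorescence rise over time, normalized with detergent; inhibition relative to no-peptide control.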
# Lipid bilayer [2] = assay: Inhibition of PEG-induced DOPC/DOPE/DOPG/CH (40/30/10/20 mol%) (20 CH) small unilamellar vesicles fusion assessed as content mixing at 1:100 compound: lipid concentration preincubated for 10 mins followed by PEG addition by spectrofluorometric analysis
# Summary of the method: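 Content mixing by Tb3+/DPA complex fluorescence. Vesicles loaded with 8 mM TbCl3 or 80 mM DPA, external probe removed by gel filtration. Mixed 1:1 at 200 μM lipid; peptide 2 μM added 10 min before 6% (w/v) PEG, 37 °C. Normalised to co-encapsulated and detergent-treated samples.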
smiles,measurement,setting,value
CC[C@H](C)[C@H](NC(=O)[C@H](CC(C)C)NC(=O)[C@H](C)NC(=O)[C@@H](NC(=O)[C@H](Cc1ccccc1)NC(=O)[C@H](CCCCN)NC(=O)[C@@H]1CCCN1C(=O)[C@H](CC(N)=O)NC(=O)[C@@H](NC(=O)[C@H](C)NC(=O)[C@H](CS)NC(=O)[C@H](Cc1ccccc1)NC(=O)CNC(=O)[C@H](CO)NC(=O)[C@H](CC(=O)O)NC(=O)[C@H](Cc1c[nH]c2ccccc12)NC(=O)[C@@H](NC(=O)[C@@H](N)[C@@H](C)O)[C@@H](C)O)C(C)C)C(C)C)C(=O)N[C@@H](CS)C(=O)N[C@@H](CCC(=O)O)C(=O)N[C@@H](C)C(=O)N[C@@H](CO)C(=O)NCC(=O)O (H-TTWDSGFCAVNPKFVALICEASG-OH),inhibition,Lipid bilayer [1],5%
same,inhibition,Lipid bilayer [2],inactive

# Reference: ChEMBL document CHEMBL6182829, “Developing peptide-based fusion inhibitors as an antiviral strategy utilizing coronin 1 as a template” (RSC Med Chem, 2025)
